Only a selection was taken, and hits are over-represented in it overall.
CHOP UPR activ – activators of apoptotic CHOP UPR arm, primary screen, cell-based, CHO-CHOP luciferase reporter, luminescence, uHTS | UPR activation; percent of tunicamycin response over DMSO baseline | activation, % at 10 µM | hit rate 0.34% among 330,000 | AID 449763, 2010;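 active means at 10 µM dose, activation of 40% or more, normalized to positive control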;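 further: 100% = tunicamycin at 10 µg/mL and 0% = DMSO alone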
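Test system: CHO CHOP reporter cells. Input: 500 CHO-CHOP cells per well. Medium: F12 with 10% FBS. Technique: luciferase luminescence. Measure: percent activation relative to tunicamycin control. Dosing: 10 µM compound, 0.5% DMSO. Timing: 16-18 h cell attachment, then 6 h compound exposure, 37 °C.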
UPR XBP1 act – activators of adaptive XBP1 UPR arm, primary screen, cell-based, CHO-XBP1 luciferase reporter, luminescence, uHTS. IRE1-XBP1 UPR activation; percent of tunicamycin response, DMSO as zero. activation, % at 20 µM. hit rate 0.33% among 330,000. AID 463104, 2010;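 active means versus positive control, 20 µM dose yields 30% or more activation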;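 further: 100% = tunicamycin at 10 µg/mL and 0% = DMSO only wells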
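Assay system: IRE1-XBP1 luciferase reporter CHO line. Input: 1000 cells/well. Buffer or medium: F12 with 10% serum. Doses: 20 µM, 1% DMSO. Times: overnight seeding at 37 °C, 6 h compound treatment at 37 °C. Technique: Steady-Glo luciferase glow luminescence, 10 min after reagent addition.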
TLR4-MyD88 BLA – inhibitors of TLR4-MyD88 association in cells, primary screen, cell-based, HeLa CL3-4, BLA complementation, FRET ratio. Toll-like receptor 4 (Homo sapiens) + Myeloid differentiation primary response protein …. HeLa CL3-4 TLR4/MyD88 BLA complementation. inhibition, % at 8.4 µM. hit rate 0.18% among 200,000. AID 861, 2007; in the data active means inhibition above about 25%;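 further: 0% = vehicle and 100% = reference inhibitor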
Target sequence (O00206 whole entry, looked up): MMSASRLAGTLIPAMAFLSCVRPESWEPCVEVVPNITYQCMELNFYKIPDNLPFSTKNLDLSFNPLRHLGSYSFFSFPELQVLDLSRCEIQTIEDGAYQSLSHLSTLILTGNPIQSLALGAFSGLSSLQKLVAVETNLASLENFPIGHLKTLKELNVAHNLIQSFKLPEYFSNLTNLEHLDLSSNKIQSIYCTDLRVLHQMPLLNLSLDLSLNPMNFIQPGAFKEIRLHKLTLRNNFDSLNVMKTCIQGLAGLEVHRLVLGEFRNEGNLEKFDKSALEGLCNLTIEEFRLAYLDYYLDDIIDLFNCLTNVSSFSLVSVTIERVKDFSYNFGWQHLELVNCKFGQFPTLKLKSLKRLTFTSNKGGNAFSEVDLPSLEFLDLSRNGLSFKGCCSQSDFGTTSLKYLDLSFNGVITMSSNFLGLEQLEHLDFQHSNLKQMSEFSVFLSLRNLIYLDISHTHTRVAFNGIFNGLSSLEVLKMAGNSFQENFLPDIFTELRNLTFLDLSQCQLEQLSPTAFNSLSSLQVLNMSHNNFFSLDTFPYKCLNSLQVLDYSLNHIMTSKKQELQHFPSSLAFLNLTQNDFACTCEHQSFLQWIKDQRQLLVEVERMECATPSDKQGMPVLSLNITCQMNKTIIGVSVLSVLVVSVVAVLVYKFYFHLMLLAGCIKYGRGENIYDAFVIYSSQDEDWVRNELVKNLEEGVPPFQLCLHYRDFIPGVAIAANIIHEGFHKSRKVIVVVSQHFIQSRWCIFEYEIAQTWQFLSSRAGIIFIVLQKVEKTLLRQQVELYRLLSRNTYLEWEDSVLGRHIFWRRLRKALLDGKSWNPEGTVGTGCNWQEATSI
Target sequence (Q99836 whole entry, looked up): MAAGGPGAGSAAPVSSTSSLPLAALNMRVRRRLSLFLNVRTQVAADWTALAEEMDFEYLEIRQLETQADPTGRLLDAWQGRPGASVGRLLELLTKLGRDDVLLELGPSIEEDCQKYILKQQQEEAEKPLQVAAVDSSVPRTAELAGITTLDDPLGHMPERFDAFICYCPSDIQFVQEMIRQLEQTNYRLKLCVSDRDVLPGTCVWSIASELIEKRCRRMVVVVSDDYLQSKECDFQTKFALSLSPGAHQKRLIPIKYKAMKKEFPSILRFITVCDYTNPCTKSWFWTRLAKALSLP
NOD2-RIPK2 inh – NOD2-RIPK2 binding disruptors in cells, primary screen, fluorescence, CHO cells, BLA complementation; hit rate 0.38% among 360,000; AID 624267, 2012; Receptor-interacting serine/threonine-protein kinase 2 (Homo sapiens), O43353; inhibition, % at 4.98 µM; CCF4 ratio; in the data active means inhibition above about 21%;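 further: 0% = vehicle only and 100% = reference blocker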
CHOP inhibitor – inhibitors of CHOP promoter induction, primary screen, cell-based, unfolded protein response, luciferase reporter; CHO-K1 CHOP-promoter luciferase, tunicamycin-induced, 15-18 h; inhibition, % at 10 µM; hit rate 3.8% among 220,000;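 active means compounds that reduced the stress-induced luciferase reporter signal by more than about 70% of percent inhibition, limit read from the data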;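 further: 0% = tunicamycin plus vehicle and 100% = wells without tunicamycin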
TLR9-MyD88 inh – inhibitors of TLR9-MyD88 association in cells, primary screen, cell-based, CHO, BLA complementation, fluorescence; CCF4 FRET ratio; inhibition, % at 4.98 µM; hit rate 0.21% among 340,000;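 active means inhibition above the mean over all tested compounds plus 3 SD, cut at about 21% in these data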;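 further: 0% = DMSO only wells and 100% = clavulanate BLA inhibitor control wells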
Numbers without * were called inactive; · = not tested or not shown.

SMILES | CHOP UPR activ | UPR XBP1 act | TLR4-MyD88 BLA | NOD2-RIPK2 inh | CHOP inhibitor | TLR9-MyD88 inh
CCOC(=O)c1c(C(F)(F)C(F)(F)C(F)(F)C(F)(F)F)n[nH]c1C | 0 | -1 | 4 | -2 | 82* | -8
COc1ccc(CNC(=O)[C@@H](Cc2ccccc2)NC(=O)CC[C@H]2O[C@@H](n3ccc(=O)[nH]c3=O)[C@H](O)[C@@H]2O)cc1 | · | · | · | 0 | · | ·
O=C(Cn1cnc2ccccc2c1=O)Nc1nnc(SCc2ccc(Cl)cc2)s1 | 0 | 0 | · | -12 | 86* | -8
Cc1ccc(OCC(=O)NC(=S)Nc2ccc(Br)cn2)cc1 | 0 | 0 | · | 6 | 15 | 5
CSc1nc(-c2ccc(Cl)cc2)nn1S(=O)(=O)c1ccc(Cl)cc1 | 6 | 0 | -5 | -2 | 72* | -5
S=C(Nc1ccc(Cl)cc1)NC1CCCCC1 | 0 | 5 | · | -8 | 13 | -6
CC(=O)Nc1nc(-c2ccccc2)nc(-c2ccccc2OC(C)=O)n1 | 0 | 0 | -9 | 4 | 90* | 0
C=C(C)c1cccc(C(C)(C)NC(=O)Nc2ccc(Cl)cn2)c1 | 1 | -1 | -6 | -2 | 78* | -17
Cc1ccc(C)c(NC(=S)NC(NC(=O)N(C)C)C(Cl)(Cl)Cl)c1 (stereo not given) | -1 | -3 | 9 | 2 | -16 | -2
Cc1ccc(F)cc1C(=O)N1CCCCC1c1cc(C(=O)NC(C)C)no1 (stereo not given) | · | · | · | -4 | · | ·
CC1CCN(C(=O)Cn2c(=O)n(Cc3ccc4c(c3)OCO4)c(=O)c3ccccc32)CC1 | 0 | 1 | -5 | 6 | 11 | -9
C=CCc1ccccc1OCC(O)CN1CCN(CCN2C(=O)c3cccc4cccc(c34)C2=O)CC1 (stereo not given) | 2 | -1 | 2 | 4 | 86* | -2
Cc1cccc(NC(=O)COC(=O)COc2ccc3c(c2)CCC3)c1 | -1 | -2 | · | -4 | · | -10
O=C(O)C(Cc1ccccc1)N1C(=O)c2cccc3cccc(c23)C1=O (stereo not given) | 1 | 1 | 4 | -10 | 16 | -4
O=C(Nc1ccccc1)O/N=C/c1ccc(F)cc1 | 3 | -5 | · | 3 | · | -8
Cc1ccc(CSCC(=O)N/N=C/c2sccc2C)cc1 | 0 | 4 | -11 | 1 | 95* | 5
CC1CCCN(c2nc(NCc3ccco3)nc(N)c2[N+](=O)[O-])C1 (stereo not given) | -1 | 1 | -6 | -4 | 30 | -6
COC(=O)C1=C(C)Nc2nc(SCc3ccccc3)[nH]c(=O)c2C1c1cccs1 (stereo not given) | 2 | 1 | -4 | -22 | 9 | -11
Cc1nc(N2CCC(C)CC2)c2c(C)c(C(=O)Nc3ccc(C)c(F)c3)sc2n1 | -2 | -2 | -4 | -9 | 71* | 7
COc1ccccc1C(=O)Nc1ccc(N2CCN(C(C)=O)CC2)cc1 | 1 | 3 | 1 | -10 | 77* | 1
COc1ccc(-c2nc(SCC(=O)Nc3cccc(S(N)(=O)=O)c3)n[nH]2)cc1 | 12 | 1 | · | -5 | · | 6
Cc1ccc(OCc2nc(C#N)c(NCc3ccc4c(c3)OCO4)o2)cc1 | 1 | -1 | 6 | -3 | 8 | -7
O=C(COC(=O)C1=COCCO1)NCc1ccc(Cl)cc1Cl | · | · | · | -1 | · | 5
CCn1c2ccccc2c2cc(NC(=O)c3coc(=O)c(Br)c3)ccc21 | 100* | 73* | · | -3 | 30 | ·
CCN1C(=Nc2ccc(Cl)cc2)SC/C1=C\C(=O)OC | 3 | 3 | -1 | -9 | 82* | 0
SMILES | CHOP UPR activ | UPR XBP1 act | TLR4-MyD88 BLA | NOD2-RIPK2 inh | CHOP inhibitor | TLR9-MyD88 inh
Oc1ccc(/C=N/Nc2ccnc3cc(Cl)ccc23)c(O)c1O | 9 | -1 | · | -2 | · | -1
Cc1nc2ccccn2c1C(=O)/C=C/c1cccc([N+](=O)[O-])c1 | 116* | 6 | -4 | 1 | -137 | -8
O=C(Nc1ccc2c(c1)OCO2)Nc1ccc(Cl)cc1Cl | 3 | 4 | 0 | 16 | 91* | -1
COc1ccc(CCNC(=O)Nc2nc(C(N)C3CCCCC3)cs2)cc1OC (stereo not given) | · | · | · | -9 | · | ·
CC(C)NC(=O)N(C)C[C@@H]1Oc2cc(Br)ccc2S(=O)(=O)N([C@@H](C)CO)C[C@H]1C | · | · | · | -9 | · | -3
COc1ccc(CC2S/C(=N/N=C/c3ccccc3O)NC2=O)cc1 (stereo not given) | 3 | 1 | · | -3 | 70* | 5
C=CCc1cccc(C=Nc2cc(Br)ccc2O)c1O | 3 | 4 | -5 | -19 | 98* | -2
COc1ccc(Nc2oc(-c3ccc(OC)cc3)nc2C#N)cc1 | 9 | 9 | · | 0 | -12 | 1
O=C1N(Cc2ccc(F)cc2Cl)c2ccccc2C12OCCCO2 | 1 | 8 | -8 | -4 | 80* | -9
COc1ccc(Br)cc1[C@H]1[C@H]2C=CC[C@@H](C)[C@@H]2C(=O)N1Cc1ccccc1 | 3 | 0 | · | -22 | 75* | -2
COc1ccc(CCNc2cc(N3CCN(C(=O)c4ccc(C)cc4)CC3)ccc2[N+](=O)[O-])cc1OC | 1 | 5 | 10 | · | 79* | ·
O=C(CCCOc1ccc(Cl)cc1Cl)N/N=C/c1ccc(Cl)cc1 | 1 | -1 | 4 | -10 | 57 | 5
Cc1ccccc1N=C(NOCc1ccc(Cl)cc1Cl)c1nonc1N | 0 | 0 | -13 | -11 | 85* | 3
CCc1c(C)nc2ncnn2c1NCCc1ccc(Cl)cc1 | 1 | 3 | 17 | -11 | 71* | 9
O=C(COc1cccc(OC(F)F)c1)Nc1ccc(SC(F)F)cc1 | -1 | 6 | 7 | 5 | 94* | -5
O=C(Nc1nc(-c2ccccc2)cs1)c1ccc(Br)o1 | 6 | 5 | -3 | -5 | 74* | 12
O=C(/C=C/c1ccco1)NC(=S)Nc1nc(-c2ccc3ccccc3c2)cs1 | 0 | 13 | -11 | 8 | -49 | 5
Cc1ccccc1C(=O)Oc1ccc(Sc2ccc(O)cc2)cc1 | 4 | 2 | 3 | · | 96* | ·
Cc1ccc(C(=O)NCCSc2ccc(Cl)cc2)cc1S(=O)(=O)Nc1ccccc1 | -1 | -5 | 3 | 5 | 79* | 12

Screens as filed in PubChem BioAssay.
